Most compounds without a hit are left out; they make up all but 2% or so of the library.
Tb hexokinase = blocks Trypanosoma brucei hexokinase 1 activity; recombinant TbHK1, G6PDH-coupled NADH A340; inhibition, % at 10 µM; actives 0.11% (n = 220,000); AID 1430;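 active means inhibition of 50% or more in the single-dose primary screen; inactive means inhibition below 50%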
RBBP9 inhibitor = human RBBP9 hydrolase inhibition; O75884; recombinant RBBP9, FP-Rh probe fluorescence polarization; inhibition, % at 7.94 µM; actives 0.2% (n = 220,000); AID 1515;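 active means inhibition above the campaign mean of all tested compounds plus 3 SD, cut at about 14% in these data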;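 further: plate controls were DMSO wells with RBBP9 for no effect and wells lacking RBBP9 protein for full effect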
Target sequence (O75884 whole entry, looked up): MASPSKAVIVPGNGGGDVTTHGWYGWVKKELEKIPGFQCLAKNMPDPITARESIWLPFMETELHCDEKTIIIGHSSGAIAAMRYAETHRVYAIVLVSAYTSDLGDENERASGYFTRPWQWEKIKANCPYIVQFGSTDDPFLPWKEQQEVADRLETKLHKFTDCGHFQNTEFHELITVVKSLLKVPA
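Controls: DMSO-treated enzyme wells and wells lacking RBBP9 | Material: RBBP9 protein | Technique: Fluorescence polarization | Replication: Single well per compound, no replicates | Buffer or medium: Tris-NaCl-Pluronic buffer, pH 8.0 | Timing: 30 min compound preincubation, 45 min probe labeling, 25 °C | Read-out basis: Percent inhibition from mP, scaled between DMSO and no-protein wells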
PfM18AAP inh-1 = blocks P. falciparum M18 aspartyl aminopeptidase; inhibition, % at 7.35 µM; actives 1.2% (n = 290,000); AID 1822; recombinant PfM18AAP, H-Glu-NHMec fluorogenic cleavage;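 active means inhibition above the campaign mean inhibition over all tested compounds plus 3 SD, cut at about 28% in these data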;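 further: 0% = plate median of test compound wells and 100% = 2 mM ZnCl2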
Lipid droplet = modulators of hepatic lipid droplet formation; AML12 mouse hepatocytes, oleate lipid droplets, BODIPY imaging; inhibition, % at 6.5 µM; actives 0.4% (n = 240,000); AID 1656;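 active means lipid droplet intensity inhibited by at least 50%, with more than 500 cells counted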
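Material: mouse AML12 hepatocyte cell line, fixed after treatment; Timing: compound with oleate, overnight; Technique: high-content imaging of BODIPY-stained droplets and DAPI nuclei; Probe or stimulus: oleate, 100 µM final; Dosing: compound at 6.5 µM only.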
zVAD death inh = blocks zVAD induced death of L929 cells. L929 zVAD necroptosis rescue, ATP luminescence, 24 h; with zVAD 60 µM. viability rescue, % at 10 µM. actives 0.38% (n = 220,000). AID 1377;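 active means activation, scaled between plate controls, above about 75%, limit read from the data; inactive means activation under that limit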;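 further: 0% = zVAD with DMSO and 100% = DMSO alone without zVAD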
TNF death inh = TNF-alpha cell death inhibition in Jurkat FADD-/- cells; activation (protection from cell death), % at 10 µM; AID 463075; actives 0.068% (n = 220,000); Jurkat FADD-/- TNF necroptosis rescue, ATP luminescence, 24 h; 0 = TNF only, 100 = no-TNF cells;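 active means activation, meaning protection from cell death, of at least 50% relative to plate controls; inactive means activation below 50%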;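 further: necroptosis triggered by 40 ng/mL TNF-alpha added together with compound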
PfM18AAP inh-2 = confirmation of Plasmodium falciparum M18 aspartyl aminopeptidase inhibitors; actives 28% (n = 2,400); inhibition, % at 7.35 µM; recombinant PfM18AAP, H-Glu-NHMec fluorogenic cleavage; shares compounds with PfM18AAP inh-1;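 active means mean inhibition over replicate wells above the hit cutoff set for the earlier primary screen, cut at about 29% in these data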;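 further: 0% = median of test compound wells and 100% = 2 mM ZnCl2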
CTSL1 confirm = Cathepsin L (human) inhibition, confirmation. AID 2178. purified cathepsin L1, Z-Leu-Arg-MCA fluorescence. inhibition, % at 5.96 µM. 2,400 tested, under 10 active. shares compounds with PfM18AAP inh-1;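 active means average inhibition across replicates above the hit cutoff set in the earlier primary screen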;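 further: 0% = median of test compound wells and 100% = Z-Phe-Ala-diazomethylketone 1 µM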
Target sequence (P07711 whole entry, looked up): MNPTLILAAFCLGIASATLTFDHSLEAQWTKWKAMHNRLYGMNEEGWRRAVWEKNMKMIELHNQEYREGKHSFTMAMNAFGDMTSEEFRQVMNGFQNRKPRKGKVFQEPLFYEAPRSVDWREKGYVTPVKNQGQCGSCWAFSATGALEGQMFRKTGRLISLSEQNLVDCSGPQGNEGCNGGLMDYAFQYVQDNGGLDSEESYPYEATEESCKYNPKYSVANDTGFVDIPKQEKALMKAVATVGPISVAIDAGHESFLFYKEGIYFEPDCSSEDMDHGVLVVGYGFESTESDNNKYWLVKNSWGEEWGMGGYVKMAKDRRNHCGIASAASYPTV
The depositor's hits bear a star; x = no result given.

SMILES	Tb hexokinase	RBBP9 inhibitor	PfM18AAP inh-1	Lipid droplet	zVAD death inh	TNF death inh	PfM18AAP inh-2	CTSL1 confirm
Cc1nnc(-c2cnn(-c3ccccc3)c2N)n1Cc1ccncc1	-3	-8	0	x	1	-2	x	x
CCCOc1ccc(/C=C2/C(=O)ON=C2C)cc1OCC	x	x	40*	6	x	x	42*	2
O=C(O)Cc1sc(Nc2ccc(Cl)cc2)nc1-c1cccs1	3	-28	33*	16	-1	-1	-30	1
Cc1c(O)ccc(/C=N/Nc2ncccc2[N+](=O)[O-])c1O	x	x	43*	2	x	x	10	1
COc1ccc(CNc2n[nH]c(NCc3ccc(OC)c(OC)c3)n2)cc1OC	2	-6	47*	0	0	0	2	-5
COc1cc(C2Nc3cccc4cccc(c34)N2)ccc1O	x	x	46*	-4	x	x	15	-1
COC(=O)C(C)Sc1n[nH]c(=S)s1 (stereo unspecified)	-7	1	37*	6	0	0	-24	-1
CCCCCC(=O)NNC(=S)NC(=O)c1ccccc1[N+](=O)[O-]	8	-4	12	12	7	0	x	x
O=C1NC(=S)SC1=C1CCCC1	-25	-16	36*	-6	1	0	-32	3
O=C(O)c1cc(-c2ccccc2)c(N2CCOCC2)s1	-5	-12	14	15	0	-9	x	x
CCN(CCCNC(=O)C1CCC(=O)N1C1CCCC1)c1cccc(C)c1 (stereo unspecified)	-2	-6	54*	x	1	1	-24	6
CC(/C=N/N1C(=O)CSC1=S)=C\c1ccccc1	-39	0	42*	5	1	1	-19	-3
Cc1[nH]c(C)c(S(=O)(=O)N2CCN(c3ccccc3F)CC2)c1C(=O)N1CCCCC1	x	x	-1	22	x	x	x	x
COC(=O)C1CCN(C(=O)COC(=O)CCc2nc3ccccc3c(=O)[nH]2)CC1	-1	-10	2	13	0	1	x	x
COc1cc(CN2CCN(C(C)C)C(CCO)C2)ccc1OCc1ccccc1 (stereo unspecified)	-2	-7	2	-25	0	2	x	x
Nc1c(/C=C2/C=CC(=O)C(O)=C2)c(=O)nc2sc(CC(=O)N3CCCC3)nn12	x	x	63*	4	x	x	43*	-2
Cc1cc(NS(=O)(=O)c2ccc(Nc3nc(-c4ccc(O)cc4)cs3)cc2)no1	-5	-9	43*	8	1	1	18	-4
CN(/N=C/c1cc([N+](=O)[O-])ccc1O)c1ccccc1	-22	-2	5	-2	1	0	x	x
Cc1ccc2nc(/C(C#N)=C/c3ccc(O)c(O)c3)[nH]c2c1	x	x	60*	7	x	x	36*	4
Cc1cccnc1Nc1nc(-c2ccc(O)cc2O)cs1	-28	-6	32*	x	3	-5	5	4
O=C(NNC(=O)c1ccc[nH]1)c1cccc(C(F)(F)F)c1	x	x	1	4	x	x	x	x
Clc1ccc(N=c2ssnc2Cl)cc1	4	-4	17	-2	0	-5	x	x
Cc1nn(-c2ccccc2)c(C)c1NC(=O)COC(=O)CCc1ccccc1	x	x	-2	-2	x	x	x	x
Cc1ccc(/C=C2\SC(=S)N(CC(=O)Nc3ncc(Cc4ccccc4Cl)s3)C2=O)cc1	-7	-7	3	x	0	-3	x	x
COc1ccc(NC(=O)c2cc(C)no2)cc1	x	x	-1	-4	x	x	x	x
SMILES	Tb hexokinase	RBBP9 inhibitor	PfM18AAP inh-1	Lipid droplet	zVAD death inh	TNF death inh	PfM18AAP inh-2	CTSL1 confirm
C=CCn1c(-c2sc3nc(C)cc(C)c3c2N)n[nH]c1=S	5	-1	43*	9	0	1	13	3
COc1ccc(OC)c(Nc2nc(=O)c3cccnc3s2)c1	6	5	54*	-3	-1	-2	26	-6
CC1(C)Cc2c(c(N3CCOCC3)nc3sc(C(=O)Nc4ccccc4)c(N)c23)CO1	x	x	37*	-1	x	x	-45	1
O=C1S/C(=C\C=C\c2ccco2)C(=O)N1c1ccccc1	-3	2	15	13	-1	-1	x	x
Cc1cccc(-n2cc(-c3ccccc3)[nH]c2=S)c1	x	x	39*	x	x	x	13	4
CCOC(=O)CCc1c(C)nc(SCc2ccc(C(=O)O)cc2)c(C#N)c1C	x	x	3	13	x	x	x	x
COc1cc([N+](=O)[O-])ccc1NC(=S)Nn1cnnc1	x	x	84*	1	x	x	71*	4
COc1ccc(OC)c(C2NC(=S)NC3=C2N2CCC3CC2)c1 (stereo unspecified)	-2	-13	44*	4	0	-1	-49	1
COc1cc(/C=N/Nc2cc(C)nc(N)n2)ccc1O	x	x	8	-1	x	x	x	x
Oc1c(Cl)cc(Cl)cc1CNc1nc2ccccc2[nH]1	x	x	0	-10	x	x	x	x
CCSc1nc2ccccc2c(=O)n1CCc1ccc(OC)c(OC)c1	-11	5	3	-12	-1	-1	x	x
CC(=O)Sc1nc(-c2ccccc2)[nH]c1S(=O)(=O)c1ccc(C)cc1	4	9	55*	0	0	-5	5	-5
Oc1ccc(-c2csc(Nc3ccccn3)n2)c(O)c1	x	x	34*	8	x	x	13	-1
Cc1ccc(-n2c(N)c(C(=O)N3CCN(C)CC3)sc2=S)cc1	-28	2	59*	6	0	-1	19	1
Cc1cc(NC(=O)CSc2nnc(-c3ccco3)o2)no1	-7	4	47*	-11	0	0	-19	-2
O=C(Cc1nnc(NC(=O)c2ccccc2)s1)N/N=C/c1ccc(O)cc1	x	x	-1	-7	x	x	x	x
Cc1nc2c(C)cccn2c1C(=O)N/N=C/c1ccccc1[N+](=O)[O-]	-44	-7	40*	-6	0	-1	-41	-3
COc1ccc(-[n+]2c(C)cc(/C=C3\Sc4ccccc4N3C)cc2C)cc1	8	1	45*	-91	6	-20	-25	1
O=C(COC(=O)c1ccccc1NC(=O)c1ccccc1)c1ccc([N+](=O)[O-])cc1	9	3	40*	-7	0	-10	-19	5
Cc1ccccc1NC(=S)C1=C(O)c2sccc2N(C)S1(=O)=O	-33	-14	33*	-3	-1	-2	-47	3

Screens: PubChem, several laboratories
